Measured values published in paper PMC6512341 (ACS chemical neuroscience, 2018).

Key:
MDR1 = assay: Permeability studies in MDCK-MDR1 cells; type: in vitro ADME; conditions: dog, MDCK-MDR1
[1] = Pilot brain and plasma pharmacokinetic studies of SW-100; type: in vivo, C57BL/6 male mice; conditions: male, C57BL/6, mouse, ip, 20 mg/kg
[2] = Liver microsomal stability, human; type: in vitro ADME; conditions: liver microsomes
[3] = Liver microsomal stability, mouse; type: in vitro ADME; conditions: liver microsomes
[4] = Hepatocyte stability, human; type: in vitro ADME; conditions: hepatocytes
[5] = Hepatocyte stability, mouse; type: in vitro ADME; conditions: hepatocytes
hERG = hERG (Homo sapiens, UniProt Q12809); assay: hERG test in HEK293 cells; type: cell-based
CYP1A2 = target: T1, CYP1A2 (Homo sapiens, UniProt P05177); assay: CYP inhibition, 1A2; type: in vitro ADME
T1 sequence (P05177 1-516): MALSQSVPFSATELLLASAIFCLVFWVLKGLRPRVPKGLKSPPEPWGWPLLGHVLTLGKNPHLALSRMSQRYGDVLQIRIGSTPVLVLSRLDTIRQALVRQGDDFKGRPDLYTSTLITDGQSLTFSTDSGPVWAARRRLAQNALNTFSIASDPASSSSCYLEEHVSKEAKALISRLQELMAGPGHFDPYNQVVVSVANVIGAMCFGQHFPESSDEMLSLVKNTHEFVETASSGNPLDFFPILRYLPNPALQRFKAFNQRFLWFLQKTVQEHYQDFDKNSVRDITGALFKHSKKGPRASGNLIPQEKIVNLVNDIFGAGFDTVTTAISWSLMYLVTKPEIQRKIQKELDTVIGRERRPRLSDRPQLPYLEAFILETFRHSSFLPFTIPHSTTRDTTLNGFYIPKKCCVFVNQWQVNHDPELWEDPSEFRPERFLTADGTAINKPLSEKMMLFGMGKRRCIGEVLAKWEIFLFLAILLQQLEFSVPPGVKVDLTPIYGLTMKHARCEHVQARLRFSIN

CYP2C9 = CYP2C9 (Homo sapiens, UniProt P11712); assay: CYP inhibition, 2C9; type: in vitro ADME
CYP2C19 = CYP2C19 (Homo sapiens, UniProt P33261); assay: CYP inhibition, 2C19; type: in vitro ADME
CYP2D6 = CYP2D6 (Homo sapiens, UniProt P10635); assay: CYP inhibition, 2D6; type: in vitro ADME
CYP3A4 = CYP3A4 (Homo sapiens, UniProt P08684); assay: CYP inhibition, 3A4; type: in vitro ADME
[6] = tested on: TA98, TA100, TA1535, TA1537, WP2 uvrA; assay: Ames test; type: cell-based, Salmonella typhimurium, Escherichia coli; conditions: presence and absence of S9 mix
acetylated α-tubulin [7] = assay: α-Tubulin acetylation studies in HEK293 cells; type: cell-based; conditions: 0.01, 0.1, 1, and 10 μM
Outline: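 HEK293 cells plated 24 h ahead and treated at 70% confluency with 10 nM–10 µM. Lysed in MPER with protease inhibitors; 2 µg protein boiled, run on 12% gel, transferred to PVDF. Blocked in 5% milk/TBST; anti-acetyl-tubulin 1:3000 overnight at 4 °C, then HRP secondary 1:5000; ECL. Reprobed for total α-tubulin at 1:1000. Densitometric ratio normalized to 10 µM reference HDAC6 inhibitor; n = 3–4; one-way ANOVA vs vehicle.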

acetylated histone 3 = assay: Histone acetylation in N2a cells; type: cell-based; conditions: compared to vehicle
Outline: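 N2a cells treated at 1 µM or 10 nM; reference HDAC inhibitors served as positive controls. Histones extracted by kit; protein by micro BCA. Samples denatured in reducing buffer at 95 °C for 5 min and blotted to PVDF. Blocked in 5% BSA/TBST 1 h at RT; primaries overnight: acetyl-H3 K9+K14 1:1000, histone 4 1:1000. Ratios normalized to vehicle; n = 4; one-way ANOVA vs vehicle.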

Fmr1^−/− mice [8] = assay: Novel object recognition task; type: in vivo; conditions: 20 mg/kg IP
Fmr1^−/− mice [9] = assay: Temporal order memory task; type: in vivo; conditions: 20 mg/kg IP
acetylated α-tubulin [10] = assay: Immunoblot of acetylated α-tubulin in mouse hippocampus; type: in vivo, mice; conditions: 20 mg/kg, 2 h after treatment
Outline: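 Male C57BL/6 WT and Fmr1−/− mice, 8–10 weeks old, given 20 mg/kg IP twice daily on days 1–2, plus a dose 1 h before cognitive testing on days 3 and 4. Hippocampi taken 2 h after treatment and homogenized in Tris pH 7.4 lysis buffer with protease and phosphatase inhibitors. Spun at 20,800 × g for 10 min; Bradford assay. 10 µg protein run on SDS-PAGE to nitrocellulose; acetyl-α-tubulin and α-tubulin antibodies at 1:4000.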

CYP2C19, sequence (P33261 whole entry): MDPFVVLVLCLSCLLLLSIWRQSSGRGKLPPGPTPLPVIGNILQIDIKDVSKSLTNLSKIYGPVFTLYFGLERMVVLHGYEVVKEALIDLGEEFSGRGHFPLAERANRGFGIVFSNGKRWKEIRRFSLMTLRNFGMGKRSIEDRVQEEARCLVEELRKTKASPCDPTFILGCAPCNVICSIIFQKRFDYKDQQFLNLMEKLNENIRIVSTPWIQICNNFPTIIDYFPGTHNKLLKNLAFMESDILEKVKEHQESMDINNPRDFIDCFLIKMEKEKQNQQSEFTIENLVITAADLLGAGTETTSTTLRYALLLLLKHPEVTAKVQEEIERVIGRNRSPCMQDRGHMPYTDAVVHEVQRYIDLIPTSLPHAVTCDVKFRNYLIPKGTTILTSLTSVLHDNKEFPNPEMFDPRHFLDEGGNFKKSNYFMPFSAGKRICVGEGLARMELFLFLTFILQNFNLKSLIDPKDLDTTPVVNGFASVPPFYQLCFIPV
CYP3A4, sequence (P08684 whole entry): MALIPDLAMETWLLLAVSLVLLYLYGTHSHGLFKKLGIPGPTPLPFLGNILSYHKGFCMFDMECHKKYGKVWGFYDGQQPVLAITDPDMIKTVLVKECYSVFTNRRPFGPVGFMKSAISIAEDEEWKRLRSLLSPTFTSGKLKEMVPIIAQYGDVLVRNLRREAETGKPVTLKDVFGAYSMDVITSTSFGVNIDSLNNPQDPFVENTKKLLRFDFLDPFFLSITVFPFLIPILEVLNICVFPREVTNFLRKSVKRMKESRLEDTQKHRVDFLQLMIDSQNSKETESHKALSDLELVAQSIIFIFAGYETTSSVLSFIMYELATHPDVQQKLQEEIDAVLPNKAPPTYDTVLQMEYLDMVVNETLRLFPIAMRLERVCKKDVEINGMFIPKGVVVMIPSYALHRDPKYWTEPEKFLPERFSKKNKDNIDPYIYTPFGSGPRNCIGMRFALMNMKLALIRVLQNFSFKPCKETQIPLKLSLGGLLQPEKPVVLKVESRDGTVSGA
CYP2D6, sequence (P10635 whole entry): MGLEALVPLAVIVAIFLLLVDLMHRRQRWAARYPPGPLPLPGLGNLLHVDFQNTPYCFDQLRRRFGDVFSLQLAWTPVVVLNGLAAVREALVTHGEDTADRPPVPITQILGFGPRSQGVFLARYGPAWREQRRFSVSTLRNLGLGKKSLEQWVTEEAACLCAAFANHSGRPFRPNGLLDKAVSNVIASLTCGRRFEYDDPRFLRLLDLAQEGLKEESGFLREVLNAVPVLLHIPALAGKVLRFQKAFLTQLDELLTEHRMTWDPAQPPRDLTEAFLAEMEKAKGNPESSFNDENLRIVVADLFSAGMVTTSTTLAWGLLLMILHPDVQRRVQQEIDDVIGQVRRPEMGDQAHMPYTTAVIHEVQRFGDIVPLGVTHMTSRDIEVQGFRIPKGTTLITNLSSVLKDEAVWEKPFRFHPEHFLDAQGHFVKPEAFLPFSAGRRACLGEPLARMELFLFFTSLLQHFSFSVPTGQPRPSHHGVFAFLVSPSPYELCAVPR
CYP2C9, sequence (P11712 whole entry): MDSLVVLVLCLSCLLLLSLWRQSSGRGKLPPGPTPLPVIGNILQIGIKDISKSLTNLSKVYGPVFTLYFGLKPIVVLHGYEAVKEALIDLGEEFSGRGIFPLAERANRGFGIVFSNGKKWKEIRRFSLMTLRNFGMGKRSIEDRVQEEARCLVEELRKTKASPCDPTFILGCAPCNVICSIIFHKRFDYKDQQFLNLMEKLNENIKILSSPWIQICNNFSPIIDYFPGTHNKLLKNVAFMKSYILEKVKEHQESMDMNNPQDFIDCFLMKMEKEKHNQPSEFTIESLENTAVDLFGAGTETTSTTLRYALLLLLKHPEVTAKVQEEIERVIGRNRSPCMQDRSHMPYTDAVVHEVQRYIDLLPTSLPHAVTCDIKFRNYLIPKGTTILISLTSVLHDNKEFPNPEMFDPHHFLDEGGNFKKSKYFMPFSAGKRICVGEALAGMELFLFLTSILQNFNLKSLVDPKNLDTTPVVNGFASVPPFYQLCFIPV
hERG, sequence (Q12809 whole entry): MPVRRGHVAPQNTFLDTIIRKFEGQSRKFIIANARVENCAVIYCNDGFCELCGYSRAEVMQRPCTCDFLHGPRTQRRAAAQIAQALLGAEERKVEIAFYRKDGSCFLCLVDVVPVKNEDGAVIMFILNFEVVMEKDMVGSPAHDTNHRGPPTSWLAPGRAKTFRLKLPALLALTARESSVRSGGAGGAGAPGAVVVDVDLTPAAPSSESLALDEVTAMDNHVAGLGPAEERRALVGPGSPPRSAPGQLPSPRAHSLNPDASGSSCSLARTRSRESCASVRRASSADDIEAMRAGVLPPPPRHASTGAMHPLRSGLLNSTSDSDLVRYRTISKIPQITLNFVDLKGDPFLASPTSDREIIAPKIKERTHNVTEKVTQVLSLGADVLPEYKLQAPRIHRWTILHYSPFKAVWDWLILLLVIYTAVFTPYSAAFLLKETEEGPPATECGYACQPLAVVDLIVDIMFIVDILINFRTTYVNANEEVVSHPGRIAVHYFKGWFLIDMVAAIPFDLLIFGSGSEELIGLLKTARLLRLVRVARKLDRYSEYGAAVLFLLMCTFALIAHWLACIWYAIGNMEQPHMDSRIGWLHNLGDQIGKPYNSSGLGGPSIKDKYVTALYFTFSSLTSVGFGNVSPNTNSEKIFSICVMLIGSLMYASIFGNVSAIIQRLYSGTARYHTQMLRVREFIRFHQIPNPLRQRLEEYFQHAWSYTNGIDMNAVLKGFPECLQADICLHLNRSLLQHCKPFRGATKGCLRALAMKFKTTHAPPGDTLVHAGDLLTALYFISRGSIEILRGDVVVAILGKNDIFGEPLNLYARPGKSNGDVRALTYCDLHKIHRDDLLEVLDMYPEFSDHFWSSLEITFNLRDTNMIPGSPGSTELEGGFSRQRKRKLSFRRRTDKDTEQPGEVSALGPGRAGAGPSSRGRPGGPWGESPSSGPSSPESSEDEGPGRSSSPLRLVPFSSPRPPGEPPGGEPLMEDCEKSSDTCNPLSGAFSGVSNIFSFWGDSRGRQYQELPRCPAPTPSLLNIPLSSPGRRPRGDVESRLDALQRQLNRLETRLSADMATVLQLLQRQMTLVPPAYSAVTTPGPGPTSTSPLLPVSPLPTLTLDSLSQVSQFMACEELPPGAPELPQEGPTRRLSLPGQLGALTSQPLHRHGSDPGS

O=C(NO)c1ccc(CN2CCCc3cc(Cl)ccc32)cc1 [SW-100, 4-((6-Chloro-3,4-dihydroquinolin-1(2H)-yl)methyl)-N-hydroxybenzamide]
Papp A→B at 2 h (MDR1): 4.58 ×10⁻⁶ cm/s
Papp B→A at 2 h (MDR1): 2.33 ×10⁻⁶ cm/s
concentration at 1 h ([1]; brain): 142 ± 52.3 ng/mL
concentration at 4 h ([1]; brain): 11.5 ± 0.3 ng/mL
Kp at 1 h ([1]; brain/plasma): 2.44
concentration at 1 h ([1]; plasma): 58.2 ± 24.9 ng/mL
concentration at 4 h ([1]; plasma): 2.52 ± 0.13 ng/mL
half-life [2]: 23 min
half-life [3]: 23 min
half-life [4]: 30 min
half-life [5]: 10 min
IC50 (hERG): 12.2 µM
inhibition at 10 µM (CYP1A2): 20.5%
inhibition at 10 µM (CYP2C9): 18.8%
inhibition at 10 µM (CYP2C19): 83.2%
inhibition at 10 µM (CYP2D6): 2.51%
inhibition at 10 µM (CYP3A4): -0.63%
Ames test [6]: negative
effect on acetylated α-tubulin levels (in words) (acetylated α-tubulin [7]): more obvious increase in the acetylated α-tubulin levels in a dose-dependent manner
levels of acetylated histone 3 to histone 4 (acetylated histone 3): < 1.5 fold
novel object recognition: time exploring novel versus familiar object (Fmr1^−/− mice [8]; Fmr1^−/− mice): spent significantly more time exploring the novel object than the familiar object
novel object recognition (Fmr1^−/− mice [8]; WT mice): did not alter the novel object recognition of WT mice
temporal order: time exploring first versus most recent object (Fmr1^−/− mice [9]): spent significantly more time exploring the first object compared to the most recent object presented
acetylated α-tubulin levels in the hippocampus (acetylated α-tubulin [10]; Fmr1^−/− mice): significantly increased
hippocampal α-tubulin acetylation (acetylated α-tubulin [10]; WT mice): no significant influence
